Assay results reported in ChEMBL document CHEMBL5724801, “EUbOPEN Chemogenomics Library - Multiplex” (2024).
Where “and” joins values, the source holds several entries; their conditions need not be identical. Identical values can stand only once.

Tested on: U2OS
Assay: Multiplex assay against U2OS
Assay type: toxicity, cell-based
Settings: human
Procedure, shortened: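 On a CQ1 microscope at 37°C and 5% CO2, live cells were imaged after compound addition. They had been stained at seeding with Hoechst33342, BioTracker Green Microtubule Cytoskeleton Dye, MitoTracker Red and Annexin V Alexa Fluor 680. CellPathfinder machine-learning gating assigned cells to Hoechst high-intensity objects or normal cells, normal cells to healthy, pyknosed or fragmented nuclei, and pyknosed cells to mitotic or apoptotic. Tubulin, mitochondrial-mass and membrane-permeability phenotypes are per cents of healthy-nucleus cells.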

[1] = 12 h, 1 µM, compound concentration 1 uM
[2] = 12 h, 10 µM, compound concentration 10 uM
[3] = 24 h, 1 µM, compound concentration 1 uM
[4] = 24 h, 10 µM, compound concentration 10 uM
[5] = 48 h, 1 µM, compound concentration 1 uM
[6] = 48 h, 10 µM, compound concentration 10 uM

COc1cc(C(=O)N2CC[C@@H](O)[C@@H](N)C2)cc2nc(-c3cc4ccccc4n3CC3CC3)n(C)c12.Cl
Population Apoptotic (%) [1]: 50% and 75%
Population Fragmented Nuclei (%) [1]: 32% and 15%
Population Healthy Nuclei (%) [1]: 53% and 75%
Population Hoechst High Intensity Objects (%) [1]: 4% and 1%
Population Membrane Permeable-Phenotype (%) [1]: 38% and 20%
Population Mitochondria Different-Phenotype (%) [1]: 16% and 18%
Population Mitotic Cells (%) [1]: 50% and 25%
Population Normal (%) [1]: 95% and 98%
Population Pyknosed Nuclei (%) [1]: 14% and 8%
Population Tubulin-Different-Phenotype (%) [1]: 29% and 15%
Total Cell Count [1]: 223 and 92
Population Apoptotic (%) [2]: 68% and 56%
Population Fragmented Nuclei (%) [2]: 23% and 16%
Population Healthy Nuclei (%) [2]: 38% and 61%
Population Hoechst High Intensity Objects (%) [2]: 6% and 5%
Population Membrane Permeable-Phenotype (%) [2]: 75% and 79%
Population Mitochondria Different-Phenotype (%) [2]: 88% and 91%
Population Mitotic Cells (%) [2]: 31% and 44%
Population Normal (%) [2]: 93% and 94%
Population Pyknosed Nuclei (%) [2]: 37% and 22%
Population Tubulin-Different-Phenotype (%) [2]: 96% and 94%
Total Cell Count [2]: 208 and 120
Population Apoptotic (%) [3]: 78% and 75%
Population Fragmented Nuclei (%) [3]: 28% and 18%
Population Healthy Nuclei (%) [3]: 54% and 69%
Population Hoechst High Intensity Objects (%) [3]: 3% and 2%
Population Membrane Permeable-Phenotype (%) [3]: 19% and 17%
Population Mitochondria Different-Phenotype (%) [3]: 14% and 18%
Population Mitotic Cells (%) [3]: 21% and 25%
Population Normal (%) [3]: 96% and 97%
Population Pyknosed Nuclei (%) [3]: 17% and 11%
Population Tubulin-Different-Phenotype (%) [3]: 12% and 17%
Total Cell Count [3]: 243 and 109
Population Apoptotic (%) [4]: 84% and 71%
Population Fragmented Nuclei (%) [4]: 25% and 26%
Population Healthy Nuclei (%) [4]: 35% and 48%
Population Hoechst High Intensity Objects (%) [4]: 4%
Population Membrane Permeable-Phenotype (%) [4]: 57% and 50%
Population Mitochondria Different-Phenotype (%) [4]: 88% and 85%
Population Mitotic Cells (%) [4]: 15% and 28%
Population Normal (%) [4]: 95%
Population Pyknosed Nuclei (%) [4]: 38% and 25%
Population Tubulin-Different-Phenotype (%) [4]: 78% and 90%
Total Cell Count [4]: 222 and 133
Population Apoptotic (%) [5]: 82% and 76%
Population Fragmented Nuclei (%) [5]: 23%
Population Healthy Nuclei (%) [5]: 61%
Population Hoechst High Intensity Objects (%) [5]: 2%
Population Membrane Permeable-Phenotype (%) [5]: 9% and 17%
Population Mitochondria Different-Phenotype (%) [5]: 5% and 11%
Population Mitotic Cells (%) [5]: 17% and 23%
Population Normal (%) [5]: 97%
Population Pyknosed Nuclei (%) [5]: 15% and 14%
Population Tubulin-Different-Phenotype (%) [5]: 5% and 12%
Total Cell Count [5]: 304 and 149
Population Apoptotic (%) [6]: 88% and 92%
Population Fragmented Nuclei (%) [6]: 29% and 30%
Population Healthy Nuclei (%) [6]: 35%
Population Hoechst High Intensity Objects (%) [6]: 12% and 6%
Population Membrane Permeable-Phenotype (%) [6]: 47%
Population Mitochondria Different-Phenotype (%) [6]: 65% and 84%
Population Mitotic Cells (%) [6]: 11% and 7%
Population Normal (%) [6]: 87% and 93%
Population Pyknosed Nuclei (%) [6]: 35% and 34%
Population Tubulin-Different-Phenotype (%) [6]: 62% and 75%
Total Cell Count [6]: 232 and 131

CN(C)CCCc1cc(C(=O)Nc2ccc(-c3ccncc3)cc2)ccc1O.Cl.Cl
Population Apoptotic (%) [1]: 89% and 100%
Population Fragmented Nuclei (%) [1]: 29% and 10%
Population Healthy Nuclei (%) [1]: 60% and 75%
Population Hoechst High Intensity Objects (%) [1]: 2% and 0%
Population Membrane Permeable-Phenotype (%) [1]: 6% and 2%
Population Mitochondria Different-Phenotype (%) [1]: 0% and 1%
Population Mitotic Cells (%) [1]: 10% and 0%
Population Normal (%) [1]: 97% and 99%
Population Pyknosed Nuclei (%) [1]: 9% and 13%
Population Tubulin-Different-Phenotype (%) [1]: 3% and 0%
Total Cell Count [1]: 199 and 124
Population Apoptotic (%) [2]: 77% and 42%
Population Fragmented Nuclei (%) [2]: 28% and 24%
Population Healthy Nuclei (%) [2]: 62% and 63%
Population Hoechst High Intensity Objects (%) [2]: 4% and 1%
Population Membrane Permeable-Phenotype (%) [2]: 7% and 4%
Population Mitochondria Different-Phenotype (%) [2]: 1% and 8%
Population Mitotic Cells (%) [2]: 22% and 57%
Population Normal (%) [2]: 95% and 98%
Population Pyknosed Nuclei (%) [2]: 9% and 12%
Population Tubulin-Different-Phenotype (%) [2]: 2%
Total Cell Count [2]: 237 and 113
Population Apoptotic (%) [3]: 100% and 94%
Population Fragmented Nuclei (%) [3]: 28% and 11%
Population Healthy Nuclei (%) [3]: 65% and 77%
Population Hoechst High Intensity Objects (%) [3]: 2% and 4%
Population Membrane Permeable-Phenotype (%) [3]: 5% and 7%
Population Mitochondria Different-Phenotype (%) [3]: 2% and 5%
Population Mitotic Cells (%) [3]: 0% and 5%
Population Normal (%) [3]: 97% and 95%
Population Pyknosed Nuclei (%) [3]: 6% and 11%
Population Tubulin-Different-Phenotype (%) [3]: 3% and 5%
Total Cell Count [3]: 247 and 178
Population Apoptotic (%) [4]: 72% and 66%
Population Fragmented Nuclei (%) [4]: 28% and 21%
Population Healthy Nuclei (%) [4]: 58% and 63%
Population Hoechst High Intensity Objects (%) [4]: 4% and 0%
Population Membrane Permeable-Phenotype (%) [4]: 6% and 4%
Population Mitochondria Different-Phenotype (%) [4]: 3% and 8%
Population Mitotic Cells (%) [4]: 27% and 33%
Population Normal (%) [4]: 95% and 100%
Population Pyknosed Nuclei (%) [4]: 13% and 15%
Population Tubulin-Different-Phenotype (%) [4]: 1% and 2%
Total Cell Count [4]: 257 and 118
Population Apoptotic (%) [5]: 88% and 93%
Population Fragmented Nuclei (%) [5]: 25% and 15%
Population Healthy Nuclei (%) [5]: 69% and 71%
Population Hoechst High Intensity Objects (%) [5]: 3%
Population Membrane Permeable-Phenotype (%) [5]: 5% and 7%
Population Mitochondria Different-Phenotype (%) [5]: 3%
Population Mitotic Cells (%) [5]: 11% and 6%
Population Normal (%) [5]: 96%
Population Pyknosed Nuclei (%) [5]: 5% and 13%
Population Tubulin-Different-Phenotype (%) [5]: 3% and 4%
Total Cell Count [5]: 338 and 259
Population Apoptotic (%) [6]: 74% and 68%
Population Fragmented Nuclei (%) [6]: 25% and 20%
Population Healthy Nuclei (%) [6]: 61% and 63%
Population Hoechst High Intensity Objects (%) [6]: 5% and 4%
Population Membrane Permeable-Phenotype (%) [6]: 5% and 13%
Population Mitochondria Different-Phenotype (%) [6]: 3% and 8%
Population Mitotic Cells (%) [6]: 25% and 32%
Population Normal (%) [6]: 94% and 95%
Population Pyknosed Nuclei (%) [6]: 12% and 16%
Population Tubulin-Different-Phenotype (%) [6]: 5% and 9%
Total Cell Count [6]: 352 and 160
